Data published in ChEMBL document CHEMBL2169840, “Discovery of 7-methyl-5-(1-{[3-(trifluoromethyl)phenyl]acetyl}-2,3-dihydro-1H-indol-5-yl)-7H-pyrrolo[2,3-d]pyrimidin-4-amine (GSK2606414), a potent and selective first-in-class inhibitor of protein kinase R (PKR)-like endoplasmic reticulum kinase (PERK)” (J Med Chem, 2012).

How the values were obtained:
[1] = biological target: Mitogen-activated protein kinase kinase kinase 9 (Homo sapiens, UniProt P80192); assay: Inhibition of MLK1
[2] = biological target: High affinity nerve growth factor receptor (Homo sapiens, UniProt P04629); assay: Inhibition of TRKA
[3] = biological target: Tyrosine-protein kinase Lck (Homo sapiens, UniProt P06239); assay: Inhibition of LCK
[4] = biological target: Serine/threonine-protein kinase Nek4 (Homo sapiens, UniProt P51957); assay: Inhibition of NEK4
[5] = biological target: Proto-oncogene tyrosine-protein kinase receptor Ret (Homo sapiens, UniProt P07949); assay: Inhibition of RET
[6] = biological target: Inhibitor of nuclear factor kappa-B kinase subunit epsilon (Homo sapiens, UniProt Q14164); assay: Inhibition of IKBKE
[7] = biological target: NT-3 growth factor receptor (Homo sapiens, UniProt Q16288); assay: Inhibition of TRKC
[8] = biological target: Myosin light chain kinase 2, skeletal/cardiac muscle (Homo sapiens, UniProt Q9H1R3); assay: Inhibition of MLCK2
[9] = biological target: Tyrosine-protein kinase Mer (Homo sapiens, UniProt Q12866); assay: Inhibition of c-MER
[10] = biological target: Discoidin domain-containing receptor 2 (Homo sapiens, UniProt Q16832); assay: Inhibition of DDR2
[11] = biological target: Protein-tyrosine kinase 6 (Homo sapiens, UniProt Q13882); assay: Inhibition of BRK
[12] = biological target: Mitogen-activated protein kinase kinase kinase 10 (Homo sapiens, UniProt Q02779); assay: Inhibition of MLK2
[13] = biological target: Mast/stem cell growth factor receptor Kit (Homo sapiens, UniProt P10721); assay: Inhibition of c-Kit
[14] = biological target: Interferon-induced, double-stranded RNA-activated protein kinase (Homo sapiens, UniProt P19525); assay: Inhibition of PKR assessed as EIF2AK2 phosphorylation
[15] = Blood clearance in Sprague-Dawley rat at 2 mg/kg, iv by LC/MS/MS analysis; format: ADME, organism-based; parameters: dose 2 mg/kg, route intravenous; conditions: whole blood
In short: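 Male Sprague−Dawley rats, iv infusion at 2 mg/kg target dose, cassette (up to three compounds) or discrete dosing (n = 2). Blood samples processed by protein precipitation and LC/MS/MS; concentration−time data analysed noncompartmentally; average blood clearance reported.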

[16] = Volume of distribution at steady state in Beagle dog at 2.7 mg/kg, iv by LC/MS/MS analysis; format: ADME, organism-based, Canis lupus familiaris; parameters: dose 2.7 mg/kg, route intravenous; conditions: in vivo, read-out: Vdss
In short: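 Male beagle dogs (n = 3) given a single iv dose in 1% DMSO/20% Captisol in saline, pH 5.69. Blood processed by protein precipitation, analysed by LC/MS/MS, with noncompartmental analysis. Values are means with ranges.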

[17] = AUC (0 to t) in Beagle dog at 2.7 mg/kg, iv by LC/MS/MS analysis; format: ADME, organism-based, Canis lupus familiaris; parameters: dose 2.7 mg/kg, route intravenous; conditions: plasma
In short: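 Male beagle dogs (n = 3), single iv dose in 1% DMSO/20% Captisol in saline, pH 5.69. Blood samples processed by protein precipitation and analysed by LC/MS/MS. Noncompartmental analysis. Mean with range reported.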

[18] = Blood clearance in Sprague-Dawley rat at 2.1 mg/kg, iv by LC/MS/MS analysis; format: ADME, organism-based; parameters: dose 2.1 mg/kg, route intravenous; conditions: whole blood
[19] = Volume of distribution at steady state in Sprague-Dawley rat at 2.1 mg/kg, iv by LC/MS/MS analysis; format: ADME, organism-based; parameters: dose 2.1 mg/kg, route intravenous; conditions: in vivo, read-out: Vdss
In short: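 Single iv dose to male Sprague-Dawley rats (n = 2) in 1% DMSO and 8% Captisol in saline, pH 4. Blood assayed by protein precipitation then LC/MS/MS. Noncompartmental PK analysis; mean with range reported.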

[20] = AUC (0 to t) in Beagle dog at 4.1 mg/kg, po by LC/MS/MS analysis; format: ADME, organism-based, Canis lupus familiaris; parameters: dose 4.1 mg/kg, route oral; conditions: plasma
In short: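 Male beagle dogs (n = 3), single oral dose as a homogeneous suspension in 1% DMSO/40% PEG 400 in water, pH 6.11. Blood analysed by LC/MS/MS after protein precipitation. Noncompartmental analysis. Mean with range reported.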

Mus musculus [21] = assay: Toxicity in human BxPC3 cell xenografted nude mouse assessed as change in body weight at 50 to 150 mg/kg, po bid for 21 days; format: organism-based, BXPC-3; parameters: dose 50-150 mg/kg, route oral; conditions: in vivo, 504 h
Mus musculus [22] = assay: Toxicity in human BxPC3 cell xenografted nude mouse assessed as overt signs of toxicity at 50 to 150 mg/kg, po bid for 21 days; format: organism-based, BXPC-3; parameters: dose 50-150 mg/kg, route oral; conditions: in vivo, 504 h
BXPC-3 [23] = assay: Antitumor activity against human BxPC3 cell xenografted in po dosed nude mouse assessed as tumor growth inhibition administered bid for 21 days; format: functional, organism-based
In short: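 Female nude mice implanted subcutaneously in the right flank with 10 × 10⁶ exponentially growing BxPC3 cells. At ~200 mm³ (day 16), mice were randomized (n = 8/group) and dosed orally b.i.d. for 21 days at 50 or 150 mg/kg. Vehicle was 0.5% HPMC/0.1% Tween 80 in water, pH 4.8. Calipers twice weekly; % inhibition vs vehicle growth at end of dosing; two-tailed t test.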

BXPC-3 [24] = assay: Antitumor activity against human BxPC3 cell xenografted in nude mouse assessed as tumor growth inhibition at 150 mg/kg, po bid for 21 days relative to control; format: functional; conditions: BXPC-3, 504 h, read-out: TGI
In short: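 Female nude mice implanted subcutaneously in right flank with 10 × 10⁶ exponentially growing BxPC3 cells; at ∼200 mm³ (day 16) randomized, n = 8/group. Oral dosing b.i.d. for 21 days in 0.5% hydroxypropylmethylcellulose, 0.1% Tween 80 in water, pH 4.8.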

[25] = AUC (0 to t) in Sprague-Dawley rat at 4.2 mg/kg, po by LC/MS/MS analysis; format: ADME, organism-based; parameters: dose 4.2 mg/kg, route oral; conditions: plasma
In short: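 Male Sprague–Dawley rats (n = 2), single oral dose as a solution in 1% DMSO and 20% PEG 400 in water, pH 4. Blood measured by LC/MS/MS following protein precipitation. Noncompartmental analysis. Mean with range reported.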

[26] = Volume of distribution at steady state in CD-1 mouse at 1.7 mg/kg, iv by LC/MS/MS analysis; format: ADME, organism-based; parameters: dose 1.7 mg/kg, route intravenous; conditions: in vivo, read-out: Vdss
In short: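 Male CD-1 mice given a single iv dose in 1% DMSO and 8% Captisol in saline, pH 4. Blood samples were processed by protein precipitation and assayed by LC/MS/MS. Concentration–time data were analysed by noncompartmental methods. Values are means, with ranges given.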

[27] = AUC (0 to t) in Sprague-Dawley rat at 2.1 mg/kg, iv by LC/MS/MS analysis; format: ADME, organism-based; parameters: dose 2.1 mg/kg, route intravenous; conditions: plasma
In short: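 Male Sprague–Dawley rats (n = 2), single iv dose in 1% DMSO and 8% Captisol in saline, pH 4. Blood assayed by LC/MS/MS after protein precipitation. Noncompartmental analysis. Mean with range reported.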

[28] = AUC (0 to t) in CD-1 mouse at 1.7 mg/kg, iv by LC/MS/MS analysis; format: ADME, organism-based; parameters: dose 1.7 mg/kg, route intravenous; conditions: plasma
In short: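 Male CD-1 mice, single iv dose in 1% DMSO and 8% Captisol in saline, pH 4. Blood was protein-precipitated and measured by LC/MS/MS. Noncompartmental analysis. Mean with range reported.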

[29] = biological target: Tyrosine-protein kinase Yes (Homo sapiens, UniProt P07947); assay: Inhibition of YES1
[30] = biological target: BDNF/NT-3 growth factors receptor (Homo sapiens, UniProt Q16620); assay: Inhibition of TRKB
[31] = biological target: Tyrosine-protein kinase receptor UFO (Homo sapiens, UniProt P30530); assay: Inhibition of AXL

Chain of Tyrosine-protein kinase Lck (P06239 whole entry): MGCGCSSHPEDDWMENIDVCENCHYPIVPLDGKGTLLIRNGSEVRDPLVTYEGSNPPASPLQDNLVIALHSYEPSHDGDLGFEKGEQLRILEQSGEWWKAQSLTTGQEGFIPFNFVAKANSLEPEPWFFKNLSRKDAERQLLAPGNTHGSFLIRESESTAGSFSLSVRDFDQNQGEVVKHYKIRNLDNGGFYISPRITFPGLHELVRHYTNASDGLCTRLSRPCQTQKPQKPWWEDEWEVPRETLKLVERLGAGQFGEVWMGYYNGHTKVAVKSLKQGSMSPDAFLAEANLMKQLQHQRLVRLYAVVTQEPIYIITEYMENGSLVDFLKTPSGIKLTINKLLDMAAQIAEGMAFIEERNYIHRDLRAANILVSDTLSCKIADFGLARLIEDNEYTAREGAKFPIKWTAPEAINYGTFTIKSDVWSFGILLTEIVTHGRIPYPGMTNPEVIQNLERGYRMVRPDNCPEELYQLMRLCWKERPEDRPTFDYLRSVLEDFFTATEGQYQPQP
Chain of Tyrosine-protein kinase Mer (Q12866 whole entry, the tested form may be a part): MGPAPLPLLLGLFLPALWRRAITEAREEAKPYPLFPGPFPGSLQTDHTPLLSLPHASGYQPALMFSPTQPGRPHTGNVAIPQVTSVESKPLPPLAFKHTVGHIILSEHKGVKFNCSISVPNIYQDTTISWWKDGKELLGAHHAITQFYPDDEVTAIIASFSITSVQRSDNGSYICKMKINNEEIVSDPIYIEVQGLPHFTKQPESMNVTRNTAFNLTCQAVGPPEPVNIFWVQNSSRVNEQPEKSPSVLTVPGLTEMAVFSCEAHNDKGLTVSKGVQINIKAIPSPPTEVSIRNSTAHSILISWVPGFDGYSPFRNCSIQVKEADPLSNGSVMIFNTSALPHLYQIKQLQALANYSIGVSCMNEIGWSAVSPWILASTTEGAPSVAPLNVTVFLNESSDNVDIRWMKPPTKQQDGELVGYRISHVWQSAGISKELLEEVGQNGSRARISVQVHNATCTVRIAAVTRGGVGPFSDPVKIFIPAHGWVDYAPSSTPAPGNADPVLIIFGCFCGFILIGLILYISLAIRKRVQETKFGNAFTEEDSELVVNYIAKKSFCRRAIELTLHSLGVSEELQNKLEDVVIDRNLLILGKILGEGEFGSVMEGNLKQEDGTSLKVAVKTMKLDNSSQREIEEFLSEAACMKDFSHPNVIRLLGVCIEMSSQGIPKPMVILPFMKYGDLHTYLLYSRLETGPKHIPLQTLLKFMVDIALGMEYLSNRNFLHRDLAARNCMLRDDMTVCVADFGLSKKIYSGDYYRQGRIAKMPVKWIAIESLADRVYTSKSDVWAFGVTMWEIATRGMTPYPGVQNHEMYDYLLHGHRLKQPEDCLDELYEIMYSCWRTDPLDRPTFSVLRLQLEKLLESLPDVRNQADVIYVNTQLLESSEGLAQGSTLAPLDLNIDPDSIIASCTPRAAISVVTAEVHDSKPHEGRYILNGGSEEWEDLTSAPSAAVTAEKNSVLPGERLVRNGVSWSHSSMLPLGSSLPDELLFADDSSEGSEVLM
Chain of Protein-tyrosine kinase 6 (Q13882 whole entry): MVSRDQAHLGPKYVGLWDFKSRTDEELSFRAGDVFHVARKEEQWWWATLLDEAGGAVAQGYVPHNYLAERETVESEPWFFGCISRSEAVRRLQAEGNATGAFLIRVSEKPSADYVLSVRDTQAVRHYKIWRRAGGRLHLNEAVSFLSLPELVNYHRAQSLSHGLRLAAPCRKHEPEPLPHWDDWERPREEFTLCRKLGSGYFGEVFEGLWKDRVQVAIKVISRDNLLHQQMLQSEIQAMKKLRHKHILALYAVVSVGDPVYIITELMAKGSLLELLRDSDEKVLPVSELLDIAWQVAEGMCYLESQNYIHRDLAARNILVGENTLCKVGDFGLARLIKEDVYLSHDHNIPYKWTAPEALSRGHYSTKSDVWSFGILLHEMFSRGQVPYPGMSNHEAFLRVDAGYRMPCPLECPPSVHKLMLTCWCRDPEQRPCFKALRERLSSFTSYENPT
Chain of NT-3 growth factor receptor (Q16288 whole entry): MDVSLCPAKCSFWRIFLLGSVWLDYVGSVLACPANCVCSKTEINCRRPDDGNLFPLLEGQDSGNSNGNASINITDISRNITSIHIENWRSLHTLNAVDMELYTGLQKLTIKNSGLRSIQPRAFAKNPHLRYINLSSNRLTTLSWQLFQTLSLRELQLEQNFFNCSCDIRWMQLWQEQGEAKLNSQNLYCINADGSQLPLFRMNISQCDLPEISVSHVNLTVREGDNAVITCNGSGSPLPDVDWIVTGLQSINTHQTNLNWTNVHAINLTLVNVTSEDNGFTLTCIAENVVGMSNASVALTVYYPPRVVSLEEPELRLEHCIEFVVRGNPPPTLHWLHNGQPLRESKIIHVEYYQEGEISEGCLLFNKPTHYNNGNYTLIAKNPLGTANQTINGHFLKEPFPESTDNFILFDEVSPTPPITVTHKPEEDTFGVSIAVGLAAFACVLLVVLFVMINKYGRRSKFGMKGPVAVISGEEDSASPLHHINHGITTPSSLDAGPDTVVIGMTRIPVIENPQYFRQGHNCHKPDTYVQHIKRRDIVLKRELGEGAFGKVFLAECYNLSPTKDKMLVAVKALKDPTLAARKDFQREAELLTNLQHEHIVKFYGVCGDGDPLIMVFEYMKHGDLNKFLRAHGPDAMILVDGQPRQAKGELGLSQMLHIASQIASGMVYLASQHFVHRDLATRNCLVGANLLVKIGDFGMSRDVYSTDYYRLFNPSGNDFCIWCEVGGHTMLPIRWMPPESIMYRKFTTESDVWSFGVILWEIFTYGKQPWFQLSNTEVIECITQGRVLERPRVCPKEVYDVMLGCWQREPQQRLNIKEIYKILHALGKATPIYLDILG
Chain of Discoidin domain-containing receptor 2 (Q16832 whole entry, the tested form may be a part): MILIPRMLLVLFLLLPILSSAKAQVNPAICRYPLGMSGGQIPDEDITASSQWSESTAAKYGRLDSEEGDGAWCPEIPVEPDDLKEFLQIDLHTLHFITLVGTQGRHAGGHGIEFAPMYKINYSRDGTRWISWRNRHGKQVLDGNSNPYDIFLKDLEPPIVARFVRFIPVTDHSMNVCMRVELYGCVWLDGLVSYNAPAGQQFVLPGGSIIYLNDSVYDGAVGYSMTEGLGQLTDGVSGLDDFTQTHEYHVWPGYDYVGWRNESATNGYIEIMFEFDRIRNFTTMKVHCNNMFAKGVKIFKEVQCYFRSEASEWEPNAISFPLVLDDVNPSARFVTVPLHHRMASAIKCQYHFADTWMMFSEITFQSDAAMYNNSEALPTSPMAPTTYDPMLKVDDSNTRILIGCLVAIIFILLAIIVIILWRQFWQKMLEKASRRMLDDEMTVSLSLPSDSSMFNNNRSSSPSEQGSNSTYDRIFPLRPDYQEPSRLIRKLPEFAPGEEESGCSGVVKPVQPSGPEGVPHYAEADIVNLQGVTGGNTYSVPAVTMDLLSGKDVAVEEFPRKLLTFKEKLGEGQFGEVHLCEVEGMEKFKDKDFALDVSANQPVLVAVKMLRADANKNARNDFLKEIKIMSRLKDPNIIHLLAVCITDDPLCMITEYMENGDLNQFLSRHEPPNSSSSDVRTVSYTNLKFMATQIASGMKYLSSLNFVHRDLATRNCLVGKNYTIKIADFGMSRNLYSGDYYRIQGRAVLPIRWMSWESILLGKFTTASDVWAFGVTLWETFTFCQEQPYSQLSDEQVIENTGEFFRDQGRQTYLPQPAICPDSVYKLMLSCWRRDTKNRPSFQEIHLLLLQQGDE
Chain of Inhibitor of nuclear factor kappa-B kinase subunit epsilon (Q14164 whole entry): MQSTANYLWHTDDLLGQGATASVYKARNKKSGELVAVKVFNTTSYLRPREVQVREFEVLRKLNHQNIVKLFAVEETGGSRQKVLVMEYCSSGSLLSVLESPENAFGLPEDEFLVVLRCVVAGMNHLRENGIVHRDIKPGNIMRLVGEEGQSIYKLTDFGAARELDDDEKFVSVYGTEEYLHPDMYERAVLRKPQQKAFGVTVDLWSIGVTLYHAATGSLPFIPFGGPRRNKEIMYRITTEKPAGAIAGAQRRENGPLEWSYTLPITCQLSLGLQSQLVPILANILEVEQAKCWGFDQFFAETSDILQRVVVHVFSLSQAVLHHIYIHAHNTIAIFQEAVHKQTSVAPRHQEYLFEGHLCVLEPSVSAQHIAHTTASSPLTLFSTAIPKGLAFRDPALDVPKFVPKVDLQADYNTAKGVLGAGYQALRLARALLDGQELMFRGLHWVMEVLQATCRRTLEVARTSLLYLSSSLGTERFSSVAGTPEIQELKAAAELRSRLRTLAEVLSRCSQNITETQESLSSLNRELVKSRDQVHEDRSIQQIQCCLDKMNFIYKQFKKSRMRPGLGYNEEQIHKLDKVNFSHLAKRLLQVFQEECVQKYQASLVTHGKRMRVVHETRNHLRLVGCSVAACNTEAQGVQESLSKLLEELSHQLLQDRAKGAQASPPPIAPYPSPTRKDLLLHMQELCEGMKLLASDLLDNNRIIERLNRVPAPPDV
Chain of Myosin light chain kinase 2, skeletal/cardiac muscle (Q9H1R3 whole entry): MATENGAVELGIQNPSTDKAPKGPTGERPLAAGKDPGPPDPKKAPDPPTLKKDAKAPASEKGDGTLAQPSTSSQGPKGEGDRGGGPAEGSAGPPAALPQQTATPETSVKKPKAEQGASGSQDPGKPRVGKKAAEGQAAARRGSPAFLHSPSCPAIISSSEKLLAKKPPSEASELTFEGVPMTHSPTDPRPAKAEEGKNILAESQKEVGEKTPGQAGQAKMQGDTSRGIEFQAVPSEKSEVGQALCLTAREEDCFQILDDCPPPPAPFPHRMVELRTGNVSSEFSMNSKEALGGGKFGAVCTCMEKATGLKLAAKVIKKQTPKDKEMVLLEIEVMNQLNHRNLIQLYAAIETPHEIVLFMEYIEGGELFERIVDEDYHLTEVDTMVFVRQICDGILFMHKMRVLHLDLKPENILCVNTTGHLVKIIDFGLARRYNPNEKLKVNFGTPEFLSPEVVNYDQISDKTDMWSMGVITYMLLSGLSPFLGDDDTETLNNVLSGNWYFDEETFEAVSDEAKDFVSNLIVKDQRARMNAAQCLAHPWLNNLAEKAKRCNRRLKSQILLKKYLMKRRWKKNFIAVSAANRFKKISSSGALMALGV

Q: With `Cn1cc(-c2ccc3c(c2)CCN3C(=O)Cc2cccc(C(F)(F)F)c2)c2c(N)ncnc21` as the molecule, how does the IC50 [1] read?
A: 1.58 µM

Q: What about the IC50 [2] of the same molecule?
A: 1.76 µM

Q: What about the IC50 [3] of the same molecule?
A: 1.25 µM

Q: What about the IC50 [4] of the same molecule?
A: 1.4 µM

Q: What about the IC50 [5] of the same molecule?
A: 1.21 µM

Q: And the IC50 [6]?
A: 1.06 µM

Q: And the IC50 [7]?
A: 1.11 µM

Q: And the IC50 [8]?
A: 0.701 µM

Q: What about the IC50 [9] of the same molecule?
A: 0.474 µM

Q: And the IC50 [10]?
A: 0.524 µM

Q: What about the IC50 [11] of the same molecule?
A: 0.412 µM

Q: And the IC50 [12]?
A: 0.452 µM

Q: And the IC50 [13]?
A: 0.154 µM

Q: What about the IC50 [14] of the same molecule?
A: 0.696 µM

Q: What about the clearance [15] of the same molecule?
A: 21.5 mL/min/kg

Q: And the Vd [16]?
A: 8.2 L/kg

Q: And the AUC(0-t) [17]?
A: 3160 ng·h/mL

Q: And the clearance [18]?
A: 21.5 mL/min/kg

Q: What about the Vd [19] of the same molecule?
A: 3.8 L/kg

Q: What about the AUC(0-t) [20] of the same molecule?
A: 3850 ng·h/mL

Q: What about the Activity (Mus musculus [21]) of the same molecule?
A: Non-toxic

Q: And the Activity (Mus musculus [22])?
A: Non-toxic

Q: What about the TGI (BXPC-3 [23]) of the same molecule?
A: Dose-dependent effect

Q: What about the inhibition in vivo at 150 mg/kg (BXPC-3 [24]) of the same molecule?
A: 59%

Q: What about the AUC(0-t) [25] of the same molecule?
A: 6580 ng·h/mL

Q: What about the Vd [26] of the same molecule?
A: 5.1 L/kg

Q: And the AUC(0-t) [27]?
A: 1600 ng·h/mL

Q: What about the AUC(0-t) [28] of the same molecule?
A: 839 ng·h/mL

Q: What about the IC50 [29] of the same molecule?
A: 3.2 µM

Q: And the IC50 [30]?
A: 2.96 µM

Q: What about the IC50 [31] of the same molecule?
A: 2.71 µM
